# High-throughput results as filed in PubChem BioAssay.
# Shown are actives, neighbours in structure and some others; about 3.9% of the full set was active somewhere.
# CHO parental Ca: signal in parental CHO cells, OX1R antagonist counter-screen; parental CHO-K1, ATP-induced calcium, Fluo-8 fluorescence; inhibition, % at 5.6 µM; hit rate 0.63% among 330,000; AID 463079;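 active = inhibition above that plate's mean sample inhibition plus 3 SD, cut at about 26% in these data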
#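 Measured by: calcium-sensitive Fluo-8 fluorescence / Test system: CHO parental line / Controls: ATP-challenged DMSO wells low, unchallenged DMSO wells high / Measure: % inhibition / Compound: single nominal dose of 5.6 µM per compound / Replicates: single well per compound, no replicates / Reagent: ATP as calcium-mobilizing challenge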
# OX1R antag-1: blocks the human orexin 1 receptor; AID 485270; inhibition, % at 6.6 µM; OX1R-expressing cells, FRET antagonist read-out; O43613; hit rate 1.8% among 330,000; in the data active = inhibition mostly above about 38%, no sharp cut-off; inactive = mostly below about 40%
# Target sequence (O43613 whole entry, looked up): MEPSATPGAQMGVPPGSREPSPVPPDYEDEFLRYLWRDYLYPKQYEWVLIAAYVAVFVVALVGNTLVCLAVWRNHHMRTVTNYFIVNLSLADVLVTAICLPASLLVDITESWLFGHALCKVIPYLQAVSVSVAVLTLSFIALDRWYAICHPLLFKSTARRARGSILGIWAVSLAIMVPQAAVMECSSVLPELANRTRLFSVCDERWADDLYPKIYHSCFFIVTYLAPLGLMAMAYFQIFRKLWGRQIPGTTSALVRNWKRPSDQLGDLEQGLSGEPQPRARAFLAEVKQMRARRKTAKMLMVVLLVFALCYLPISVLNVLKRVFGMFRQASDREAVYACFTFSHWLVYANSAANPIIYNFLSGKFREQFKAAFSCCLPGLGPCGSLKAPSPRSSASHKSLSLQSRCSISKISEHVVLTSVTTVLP
# OX1R antag-2: antagonists of human orexin 1 receptor. hit rate 0.43% among 330,000. inhibition, % at 5 µM. CHO/OX1R cells, Fluo-8 calcium fluorescence, orexin A;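 active = inhibition above its plate's threshold, mean inhibition of all tested compounds on the plate plus 3 SD, cut at about 37% in these data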
# TAAR1 ag: human TAAR1 agonism. Q96RJ0. CHO RD-HGA16 TAAR1, Fluo-8 calcium fluorescence; vehicle wells 0%, saturating PEA agonist 100%. activation, % at 3 µM. hit rate 0.99% among 360,000;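 active = activation above the mean activation of all test compounds in the run plus 3 SD, cut at about 38% in these data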
#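 Signal – calcium-sensitive Fluo-8 signal, excitation 470-495, emission 515-575 nm · System – RD-HGA16 (CHO) cells co-expressing Gα16 and hTAAR1 · Incubation – 17-24 h seeding, 75 min 37 °C dye, 30 min RT · Compound dosing – 3 µM single concentration · Repeats – no replicates (n 1)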
# TAAR1 antag: human TAAR1 antagonism | Q96RJ0 | CHO RD-HGA16 TAAR1, Fluo-8 calcium fluorescence, antagonist | inhibition, % at 3 µM | hit rate 1.5% among 360,000;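 active = inhibition above a per-plate cutoff, the mean inhibition of test compounds on that plate plus 3 SD, cut at about 49% in these data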
#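 System: RD-HGA16 CHO cells with stable hTAAR1 and Gα16 | Probe or stimulus: EC80 β-phenethylamine stimulus | Dosing: 3 µM, single point | Times: Dye loading 75 min at 37 °C, then 30 min room temperature | Measured by: Fluo-8 calcium-sensitive fluorescence | Read-out basis: % inhibition of agonist calcium response | Replicates: n of 1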
# TAAR1 nonsel count: nonselective antagonism, TAAR1 counter-screen. hit rate 77% among 2,400. inhibition, % at 3 µM. counterscreen cell line, calcium fluorescence, antagonist mode. shares compounds with TAAR1 antag; in the data active = inhibition above about 22%;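 note: CHO-Ga16 host cells stimulated with ATP at an EC80 level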
# TAAR1 antag conf: human TAAR1 antagonism, confirmed; hit rate 40% among 2,400; shares compounds with TAAR1 antag; TAAR1-expressing cells, fluorescence antagonist read-out; inhibition, % at 3 µM; in the data active = inhibition above about 49%;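 note: CHO-Ga16 host cells challenged with agonist PEA near its EC80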
# Ga16 nonsel ag: counter-screen for TAAR1 antagonists: nonselective Ga16 agonists. shares compounds with TAAR1 antag. Ga16-expressing cells, calcium fluorescence, agonist counterscreen. activation, % at 3 µM. hit rate 18% among 2,400; in the data active = activation above about 12%
# TAAR1 ag counter: counter-screen for human TAAR1 antagonists: TAAR1 agonists; hTAAR1 cell line, fluorescence activation, agonist mode; shares compounds with TAAR1 antag; hit rate 2% among 2,400; activation, % at 3 µM; AID 651955; in the data active = activation above about 37%;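 note: CHO cells stably expressing TAAR1 with calcium dye readout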
# Numbers stand for hits; - = inactive; . = no result shown.
SMILES,CHO parental Ca,OX1R antag-1,OX1R antag-2,TAAR1 ag,TAAR1 antag,TAAR1 nonsel count,TAAR1 antag conf,Ga16 nonsel ag,TAAR1 ag counter
CCc1nc2ccc(C(=O)N(CC)CCN(C)C)cn2c1N(C)C(=O)c1cccc(OC)c1,.,.,.,-,-,.,.,.,.
C[C@@H]1CN(S(=O)(=O)C(C)(C)C)[C@H](CCO)/C1=C\CCO,.,.,.,-,-,.,.,.,.
Cc1occc1C(=O)N=Nc1c(O)n(C)c2ccccc12,-,-,-,-,-,.,.,.,.
COc1ccc(NC(=O)c2cc(-c3cccs3)on2)cc1,-,-,-,-,-,.,.,.,.
O=C(Oc1ccc(/C=N/NC(=O)c2ccccc2O)cc1)c1ccccc1,-,-,-,-,74.1,37.7,68.4,-,-
CCOC(=O)c1c(C)oc2c1c(C=NCc1ccccn1)c(O)c1ccccc12,.,.,.,-,-,.,.,.,.
COc1ccccc1N1CCN(C(=O)CCCn2c(=S)[nH]c3ccccc3c2=O)CC1,.,.,.,-,65.0,-,-,-,-
COc1ccc(-c2cccc3[nH]c4c(c23)CCN2C(=O)[C@H]3[C@H](C)ON(C)[C@H]3C[C@@H]42)cc1,.,.,.,-,49.7,21.8,-,-,-
COc1ccccc1/C=C/C(=O)NC(=S)NCC1CCCO1 (stereo unspecified),-,-,-,-,74.1,27.0,52.0,-,-
O=C(COC(=O)c1c2c(nc3ccccc13)CCCC2)c1cccs1,-,-,-,-,53,26,-,-,-
O=C(NCCn1cc(SCc2ccc(F)cc2)c2ccccc21)c1c(F)cccc1F,42.1,-,-,-,73.5,30.8,-,-,-
Cc1cccc(NC(=O)c2ccc3c(c2)OCCO3)c1C,-,-,-,-,-,.,.,.,.
COc1ccc(/C=C/C(=O)NC(=S)NCC2CCCO2)cc1 (stereo unspecified),-,-,-,-,-,.,.,.,.
O=C(NCCCO)c1ccc2nc(-c3ccco3)c(-c3ccco3)nc2c1,.,.,.,-,-,.,.,.,.
COC(=O)C1=C(C)N(Cc2ccc(C(F)(F)F)cc2)C(=NCc2ccccc2)NC1c1ccccc1 (stereo unspecified),.,.,.,-,51,36,-,18,-
O=C(O)c1cc(-c2ccccc2Cl)n(-c2ccc(F)cc2)n1,-,-,-,-,-,.,.,.,.
CC1(C)N=C(SCC(=O)Nc2ccccc2)C(c2ccc(Cl)cc2)=N1,-,-,-,-,53.7,-,-,-,-
Cc1ccccc1Cn1cccc1/C=C1/C(=N)N2C=CSC2=NC1=O,-,-,-,-,62,32,-,-,-
COc1ccc(/C=N/NC(=O)c2cc3c(ccc4ccccc43)o2)c(OC)c1,.,.,.,-,63.0,21.6,-,-,-
CCCCc1nc(NCCNC(=O)c2ccccc2)c(C#N)c2c1CSC(C)(C)C2,-,-,-,-,67.9,29.6,52.2,-,-
COc1ccccc1N(Cc1ccccc1)S(=O)(=O)c1cccc(C(=O)Nc2ccccn2)c1,-,-,-,-,75,-,-,-,-
C#CCNC(=O)C1=C[C@H](c2csc3ccccc23)C[C@H](OCc2ccc(CO)cc2)O1,-,-,-,-,65,24,-,-,-
Cc1c([N+](=O)[O-])cc(C(=O)Nc2ccc(Cc3ccncc3)cc2)cc1[N+](=O)[O-],-,-,-,-,88.3,31.3,90.6,-,-
CC(C)CNc1nc(N)c([N+](=O)[O-])c(NC2CCCCC2)n1,-,-,-,-,-,.,.,.,.
CCc1nc2c(OCc3cc(Cl)cc(Cl)c3)cccn2c1N(C)C(=O)c1ccc(OC)cc1,.,.,.,-,-,.,.,.,.
SMILES,CHO parental Ca,OX1R antag-1,OX1R antag-2,TAAR1 ag,TAAR1 antag,TAAR1 nonsel count,TAAR1 antag conf,Ga16 nonsel ag,TAAR1 ag counter
COc1ccccc1CCn1cnc(-c2ccc(F)cc2F)c1CC(C)C,.,.,.,-,-,.,.,.,.
COc1cc(NC(=O)COc2ccccc2Cl)ccc1NC(=O)c1cccs1,-,-,-,-,57,24,-,-,-
COc1ccc(CCCNC(=O)C2Cc3c(-c4ccc5c(c4)OCO5)ccnc3O2)cc1 (stereo unspecified),.,.,.,-,-,.,.,.,.
O=C(CCC1CCCCC1)Nc1cccnc1,-,-,-,-,-,.,.,.,.
COC(=O)[C@]12C[C@H](CC(=O)NCc3ccc(C)o3)C(=O)N(Cc3ccc4c(c3)OCO4)C1=C[C@H](C(C)(C)C)O[C@@H]2C,.,.,.,-,-,.,.,.,.
CCCCCNC(=O)C(c1ccnc2ccccc12)n1c(=O)c(-c2cc3ccccc3[nH]2)nc2ccccc21 (stereo unspecified),.,.,.,-,-,.,.,.,.
COC(=O)[C@@]12C[C@@H](CC(=O)N3CCCC3)C(=O)N(Cc3ccco3)C1=CCC(C)(C)C2,.,.,.,-,-,.,.,.,.
COc1ccc2[nH]c(=O)c(CN(CC3CCCO3)C(=O)Nc3ccccc3OC)cc2c1 (stereo unspecified),.,.,.,-,63,29,-,-,-
C/C=C/c1cccc(-c2nc(C(=O)NC3CCC3)cc3c2[C@@H](CCO)N(S(=O)C(C)(C)C)C3)c1 (stereo partly specified),.,.,.,-,-,.,.,.,.
CCC1(CC)NC(=O)N(CC(=O)OCC(=O)Nc2ccccc2[N+](=O)[O-])C1=O,-,-,-,-,68,23,52,12,-
O=C(Nc1nccs1)c1ccc2c(c1)C(=O)N(Cc1cccnc1)C2=O,-,-,-,-,-,.,.,.,.
COc1ccc(C(=O)NCCCN2CCOCC2)cc1,-,-,-,-,-,.,.,.,.
COc1cc(/C=N/NC(=O)c2cccc(NC(=O)c3ccccc3)c2)ccc1O,-,-,-,-,64.5,30.5,56.9,-,-
OC1c2cc(Cl)cc(Cl)c2N=C2CCCN21 (stereo unspecified),.,.,.,-,-,.,.,.,.
Nc1ccc(C(=O)N/N=C\c2ccc(OC(=O)c3ccccc3Cl)cc2)cc1,-,-,-,-,68.0,28.8,59.4,-,-
